# Assay outcomes as filed in PubChem.
# V1aR counter: agonists of human V1a receptor, primary screen, counter-screen for OXTR agonist project, fluorescence, CHO-V1R cells | Vasopressin V1a receptor (Homo sapiens), P37288 | Fluo-8 calcium fluorescence, agonist mode; 0% DMSO, 100% 3 nM vasopressin | activation, % at 3 µM | actives 0.25% (n = 320,000);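 active means activation above the mean activation of all tested compounds plus 3 SD, per screening run, cut at about 20% in these data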;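 further: signal is peak over basal fluorescence ratio across a 100 second FLIPR read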
# Target sequence (P37288 whole entry, looked up): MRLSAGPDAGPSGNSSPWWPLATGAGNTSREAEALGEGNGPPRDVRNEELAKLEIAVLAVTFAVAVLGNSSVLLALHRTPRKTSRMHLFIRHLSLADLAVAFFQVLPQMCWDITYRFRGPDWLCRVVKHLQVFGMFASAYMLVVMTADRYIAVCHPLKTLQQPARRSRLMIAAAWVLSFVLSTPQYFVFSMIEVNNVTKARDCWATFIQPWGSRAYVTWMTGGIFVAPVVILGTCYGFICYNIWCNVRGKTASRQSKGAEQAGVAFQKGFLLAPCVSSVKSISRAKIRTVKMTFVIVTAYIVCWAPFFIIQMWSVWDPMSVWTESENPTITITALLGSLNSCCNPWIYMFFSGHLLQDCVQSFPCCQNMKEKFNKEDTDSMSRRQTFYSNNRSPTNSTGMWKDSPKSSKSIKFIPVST
# CHRM4 PAM: human M4 muscarinic receptor positive allosteric modulators, primary screen, CHO-K1 cells, Fluo-8 calcium fluorescence; CHO-K1 hM4/Gqi5, ACh EC20; 0% = ACh EC20, 100% = maximal ACh; actives 0.4% (n = 360,000); Muscarinic acetylcholine receptor M4 (Homo sapiens), P08173; activation, % at 3 µM; AID 624126, 2012;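 active means activation above its plate's cutoff, the mean activation of sample wells plus 3 SD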
# OXTR agonist: human OXTR agonists, primary screen, fluorescence, CHO-OTR cells, Fluo-8 calcium; Oxytocin receptor (Homo sapiens), P30559; actives 0.32% (n = 320,000); Fluo-8 calcium fluorescence; normalized: DMSO 0%, oxytocin 100%; activation, % at 3 µM;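 active means activation above the mean of all tested compounds plus 3 SD, cutoff set per screening run, cut at about 20% in these data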;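 further: peak over basal fluorescence ratio from a 100 s FLIPR kinetic read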
# OXTR potentiate: human OXTR potentiators, primary screen, fluorescence, CHO-OTR cells, Fluo-8 calcium; Oxytocin receptor (Homo sapiens), P30559; Fluo-8 calcium fluorescence, potentiator mode; 0% = oxytocin EC15, 100% = EC100; activation, % at 3 µM; actives 0.061% (n = 320,000); AID 2445, 2010;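 active means activation above that plate's cutoff, the mean activation of tested compounds plus 3 SD, cut at about 6.6% in these data, passing the limit was not always enough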;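 further: 100% uses oxytocin at 75 nM as the full agonist control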
#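 test system = CHO-OTR cells, human receptor | compound = single-point 3.0 µM | schedule = 6 min compound pre-incubation at room temperature, 100 s kinetic read | signal = Fluo-8 no-wash calcium dye fluorescence, excitation 470-495 nm, emission 515-575 nm | repeats = single well per compound, singlicate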
# CHRM4 agonist: human M4 muscarinic receptor agonists, primary screen, CHO-K1 cells, Fluo-8 calcium fluorescence. actives 0.14% (n = 360,000). CHO-K1 hM4/Gqi5; vehicle 0%, full acetylcholine response 100%. activation, % at 3 µM. Muscarinic acetylcholine receptor M4 (Homo sapiens), P08173;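 active means activation above the run mean over all test wells plus 3 SD, cut at about 32% in these data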;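 further: peak over basal fluorescence ratio per well then scaled between controls; 0% = DMSO wells and 100% = acetylcholine at EC100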
# M4 antag: human M4 muscarinic receptor antagonists, primary screen, CHO cells, Fluo-8 calcium fluorescence; Muscarinic acetylcholine receptor M4 (Homo sapiens), P08173; CHO-hM4 cells, ACh EC80; inhibition, % at 3 µM; actives 0.73% (n = 360,000);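 active means inhibition above its plate's cutoff, the mean inhibition of sample wells plus 3 SD, cut at about 27% in these data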;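 further: 0% = acetylcholine EC80 with DMSO and 100% = DMSO without agonist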
# Starred values were filed as active, the others as inactive; · = no result given. Compounds with a hit are over-represented: about 1.5% of the library has one in this group of screens.
SMILES,V1aR counter,CHRM4 PAM,OXTR agonist,OXTR potentiate,CHRM4 agonist,M4 antag
CC(C)CNC(=O)C1(C)CCCCCN1C(=O)c1csnn1 (stereo unspecified),·,18.8*,·,·,0.7,-18.1
N#C/C(=C/c1ccc(-c2ccc(S(N)(=O)=O)cc2)o1)C(=O)Nc1ccccc1,2.0,-8.3,3.2,-7.7,9.4,12.3
CC(=C/c1ccc(C(C)C)cc1)/C=N/NC(=O)Cn1nc(C)cc1C,0.2,-4.8,-1.4,-0.6,-0.1,-8.4
CC(C)NS(=O)(=O)c1ccc(NC(=O)C(C)Oc2ccc(C(=O)c3ccccc3)cc2)cc1 (stereo unspecified),66.2*,-46.1,54.0*,-17.5,116.8*,71.0*
COc1ccc2[nH]c3c(c2c1)CCN1C(=O)C(CC(=O)NCc2ccc(OC)c(OC)c2)C[C@H](C(=O)N2CCCCC2)[C@@]31CCc1ccccc1 (stereo partly specified),·,-3.7,·,·,0.2,0.1
CN1CCN(C(c2ccccc2)c2ccc(Cl)cc2)CC1 (stereo unspecified),3.3,-17.2,3.2,-5.3,4.6,24.0
COc1cc(/C=C2\SC(=S)N(NC(=O)c3ccccc3O)C2=O)ccc1O,14.7,-17.6,12.6,-14.2,32.6*,19.7
O=C(NCCN1CCC(n2c(=O)[nH]c3ccccc32)CC1)c1cccs1,·,4.8,·,·,1.9,-12.4
CCCc1cc(=O)n2[nH]c(NC(=O)c3ccco3)nc2n1,-0.3,14.5*,0.7,5.4,0.2,-24.1
COc1cc(/C=C2/SC(=S)N(Cc3ccccc3)C2=O)cc(Cl)c1O,64.6*,-12.8,70.1*,-23.2,15.9,17.8
N#Cc1cccc(NC(=O)c2cncn2-c2ccccc2)c1,1.5,-2.3,1.3,-5.8,2.6,1.7
CNc1ccc2nnc(C(F)(F)C(F)(F)C(F)(F)F)n2n1,0.6,-5.5,1.0,0.8,0.3,6.6
O=C(O)/C=C/C(=O)Nc1ccc(S(=O)(=O)N2CCCC2)cc1,1.5,2.2,0.0,-14.1,0.6,-8.9
COc1ccc2c(c1)OC[C@H]1[C@H]2N2C(=O)c3cc(Cl)ccc3NC(=O)[C@@]2(C)[C@H]1c1ccccc1,0.8,-7.5,-0.7,-10.9,2.1,35.9*
COc1ccccc1N(C(C)=O)C1=C(Cl)C(=O)c2ccccc2C1=O,·,-12.3,·,·,1.8,89.7*
O=C1/C(=C\c2cccc([N+](=O)[O-])c2O)SC(=S)N1Cc1ccccc1,6.6,-4.7,2.3,-17.8,2.6,-11.4
CC(=O)NS(=O)(=O)c1ccc(NC(=O)CSc2ccc(C)cc2)cc1,0.3,18.8*,0.0,-1.3,1.8,-11.5
CCN(CC)S(=O)(=O)c1ccc(NC(=O)CCNC(=O)c2ccccc2)cc1,·,-0.6,·,·,0.8,3.8
COC(=O)/C=C/COc1ccccc1[N+](=O)[O-],0.2,17.8*,0.4,-2.1,0.4,-4.6
CCOC(=O)c1ccc(-c2ccc(N3C(c4cccc(OC)c4)=Cc4ccc(F)cc4C3CC(C)=O)cc2)cc1F (stereo unspecified),·,14.9,·,·,2.2,-17.2
CCc1ccc(C(=O)CSC2=C(C#N)C(c3ccco3)C(C(C)=O)=C(C)N2)cc1 (stereo unspecified),-0.4,·,-1.2,-5.3,·,·
CC[N+](CC)(CC)CC(=O)Nc1c(C)cccc1C,0.3,-9.6,0.7,-2.9,1.4,35.5*
COc1ccc2nc(C)cc(NCc3ccc(F)cc3)c2c1,10.4,-6.7,10.8,-12.2,32.3*,27.2*
O=C1C2CCCCN2C(=O)N1CCCCN1CCN(c2cccc(Cl)c2)CC1 (stereo unspecified),1.3,-3.9,0.9,-12.1,0.4,-2.6
Cc1ccc(NC(=S)NC2CCSc3ccccc32)cc1C (stereo unspecified),3.5,-18.5,-0.6,-15.6,5.5,51.9*
SMILES,V1aR counter,CHRM4 PAM,OXTR agonist,OXTR potentiate,CHRM4 agonist,M4 antag
COc1cccc(C(c2nnnn2C2CCCCC2)N2CCN(C/C=C/c3ccccc3)CC2)c1OC (stereo unspecified),·,-16.1,·,·,-0.4,28.5*
Cn1c(Cc2ccccc2)nc(=O)c2ccccc21,·,6.5,·,·,0.0,-4.2
Cc1ccc(-n2nc(C)cc2NC(=O)c2ccc(C)s2)cc1,0.1,-34.0,-1.6,-3.0,-0.2,46.3*
CCC(C)NC(=O)C1CCCN(c2nc(C)cc(OC)n2)C1 (stereo unspecified),-0.6,24.6*,0.1,-7.3,1.9,-12.1
Fc1ccc(-c2csc3[n+]2CCS3)cc1,-0.1,3.8,-0.5,-11.2,-0.1,-0.1
O=C1/C(=C/c2ccc(F)c(F)c2)CSc2sccc21,-1.4,37.2*,-1.8,0.2,-0.8,-4.3
O=C(Nc1ccc2nc(-c3ccc(Br)o3)[nH]c2c1)c1ccco1,1.1,1.0,1.0,-2.3,1.4,1.9
Cc1ccc(NC(=O)c2sc3nc(C)cc(C)c3c2N)cc1,-1.5,15.6*,-1.9,-2.4,3.6,-21.2
COc1ccc(NC(=O)N(C)C[C@@H]2OCc3cnnn3CCCC(=O)N([C@H](C)CO)C[C@@H]2C)cc1,·,4.2,·,·,2.2,-1.2
COc1ccc(Cc2n[nH]c(=S)n2C)cc1Br,1.5,0.7,2.1,-5.2,0.8,-2.1
CC1OC(CC(=O)O)CC2=C1C(=O)c1c(O)cccc1C2=O (stereo unspecified),·,7.5,·,·,5.8,35.8*
COc1ccc(CC(=O)NC(=S)Nc2ccc(S(N)(=O)=O)cc2)cc1,24.4*,-5.4,24.6*,-13.0,13.5,3.9
CC(=O)N1c2ccc(S(=O)(=O)N3CCC(C(=O)N4CCN(c5cc(Cl)ccc5C)CC4)CC3)cc2CC1C (stereo unspecified),12.1,-18.3,11.5,-13.0,20.6,36.4*
CC(C)(C)c1ccc(NC(=O)Nc2ccc(F)cc2)cc1,10.7,-20.4,8.6,-14.2,31.3,51.5*
CC(=O)N1CCCc2cc(S(=O)(=O)N3CCCC(C(=O)N4CCN(c5ccccc5)CC4)C3)ccc21 (stereo unspecified),7.9,-8.5,11.2,-22.6,16.1,2.1
